Measured values: ChEMBL document CHEMBL1152640, “Synthesis and antiproliferative evaluation of 6-arylindeno[1,2-c]quinoline derivatives” (Bioorg Med Chem, 2009)

Columns and labels:
[1] = Cytotoxicity against human MRC5 cells after 72 hrs by XTT assay; assay type: cell-based
Procedure, shortened: (§1)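 Cells were grown as monolayers in DMEM with 10% FBS, penicillin, streptomycin and amphotericin at 37 °C and 5% CO2. Plating was 5×10³ cells/well, with treatment for 72 h in 10% FBS medium, a medium change, then another day. XTT (1 mg/mL) plus PMS in serum-free medium was added for 4 h at 37 °C and read at 492 nm. Growth was taken as % of control (mean of n = 3). GI50 was taken from the linear portion of the curve as the 50% absorbance reduction.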

[2] = Antiproliferative activity against human HepG2(2.2.1) cells after 72 hrs by XTT assay; assay type: functional; settings: HepG2, 72 h; procedure, shortened: as §1
[3] = Antiproliferative activity against human Hep3B cells after 72 hrs by XTT assay; assay type: functional, Hep 3B2; procedure, shortened: as §1
A549 [4] = experiment: Antiproliferative activity against human A549 cells after 72 hrs by XTT assay; assay type: functional; settings: A549, 72 h; procedure, shortened: as §1
HepG2 = experiment: Antiproliferative activity against human HepG2 cells after 72 hrs by XTT assay; assay type: functional; settings: HepG2, 72 h; procedure, shortened: as §1
[5] = Antiproliferative activity against human H1299 cells after 72 hrs by XTT assay; assay type: functional; settings: NCI-H1299, 72 h; procedure, shortened: as §1
A549 [6] = experiment: Cell cycle arrest in human A549 cells assessed as accumulation at subG1 phase at 10.0 uM after 24 hrs by flow cytometry; assay type: functional
Procedure, shortened: (§2)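 A549 cells were exposed to DMSO or compound at 0.1, 1.0, 5.0 or 10.0 µM for 24 h. Cells were harvested, rinsed in PBS, fixed in 70% ethanol and stored at −20 °C. Staining used propidium iodide solution with 0.2 mg/mL RNase and 0.1% Triton X-100, at least 30 min at room temperature in the dark. Cell-cycle phases were read by flow cytometry.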

A549 [7] = experiment: Cell cycle arrest in human A549 cells assessed as accumulation at subG1 phase at 5.0 uM after 24 hrs by flow cytometry; assay type: functional; procedure, shortened: as §2
A549 [8] = experiment: Cell cycle arrest in human A549 cells assessed as accumulation at G1 phase at 1.0 uM after 24 hrs by flow cytometry; assay type: functional; procedure, shortened: as §2
A549 [9] = experiment: Cell cycle arrest in human A549 cells assessed as accumulation at subG1 phase at 1.0 uM after 24 hrs by flow cytometry; assay type: functional; procedure, shortened: as §2
A549 [10] = experiment: Cell cycle arrest in human A549 cells assessed as accumulation at G2/M phase at 10.0 uM after 24 hrs by flow cytometry; assay type: functional; procedure, shortened: as §2
A549 [11] = experiment: Cell cycle arrest in human A549 cells assessed as accumulation at S phase at 1.0 uM after 24 hrs by flow cytometry; assay type: functional; procedure, shortened: as §2
A549 [12] = experiment: Cell cycle arrest in human A549 cells assessed as accumulation at G1 phase at 10.0 uM after 24 hrs by flow cytometry; assay type: functional; procedure, shortened: as §2
A549 [13] = experiment: Cell cycle arrest in human A549 cells assessed as accumulation at G1 phase at 5.0 uM after 24 hrs by flow cytometry; assay type: functional; procedure, shortened: as §2
A549 [14] = experiment: Cell cycle arrest in human A549 cells assessed as accumulation at S phase at 5.0 uM after 24 hrs by flow cytometry; assay type: functional; procedure, shortened: as §2
A549 [15] = experiment: Cell cycle arrest in human A549 cells assessed as accumulation at G2/M phase at 5.0 uM after 24 hrs by flow cytometry; assay type: functional; procedure, shortened: as §2
A549 [16] = experiment: Cell cycle arrest in human A549 cells assessed as accumulation at S phase at 10.0 uM after 24 hrs by flow cytometry; assay type: functional; procedure, shortened: as §2
A549 [17] = experiment: Cell cycle arrest in human A549 cells assessed as accumulation at G2/M phase at 1.0 uM after 24 hrs by flow cytometry; assay type: functional; procedure, shortened: as §2

| SMILES | GI50 at 72 h [1] [µM] | GI50 [2] [µM] | GI50 [3] [µM] | GI50 (A549 [4]) [µM] | GI50 (HepG2) [µM] | GI50 [5] [µM] | Activity (A549 [6]) [%] | Activity (A549 [7]) [%] | Activity (A549 [8]) [%] | Activity (A549 [9]) [%] | Activity (A549 [10]) [%] | Activity (A549 [11]) [%] | Activity (A549 [12]) [%] | Activity (A549 [13]) [%] | Activity (A549 [14]) [%] | Activity (A549 [15]) [%] | Activity (A549 [16]) [%] | Activity (A549 [17]) [%] |
| --- | --- | --- | --- | --- | --- | --- | --- | --- | --- | --- | --- | --- | --- | --- | --- | --- | --- | --- |
| O=C1c2cc(OCCN3CCCCC3)ccc2-c2c(-c3ccc(OCCN4CCCCC4)cc3)nc3ccc(OCCN4CCCCC4)cc3c21 | 4.64 | 6.07 | 5.02 | 0.81 | 0.7 | 6.26 |  |  |  |  |  |  |  |  |  |  |  |  |
| O=C1c2cc(O)ccc2-c2c(-c3ccc(O)cc3)nc3ccc(F)cc3c21 | > 10 | > 10 | 9.01 | > 10 | > 10 | 5.88 |  |  |  |  |  |  |  |  |  |  |  |  |
| O=C1c2cc(OCCN3CCCCC3)ccc2-c2c(-c3ccc(OCCN4CCCCC4)cc3)nc3ccccc3c21 | 4.34 | 6.24 | 1.35 | 5.68 | 4.32 | 6.38 |  |  |  |  |  |  |  |  |  |  |  |  |
| COc1ccc(-c2nc3ccccc3c3c2-c2ccc(OC)cc2C3=O)cc1 | > 10 | > 10 | > 10 | > 10 | > 10 | > 10 |  |  |  |  |  |  |  |  |  |  |  |  |
| O=C1c2cc(O)ccc2-c2c(-c3ccc(O)cc3)nc3ccc(O)cc3c21 | 10.3 | 6.61 | 12.2 | 4.98 | 5.51 | 10.4 |  |  |  |  |  |  |  |  |  |  |  |  |
| O=C1c2cc(O)ccc2-c2c(-c3ccc(OCCN4CCCC4)cc3)nc3ccccc3c21 | 3.16 | 6.06 | 3.4 | 4.33 | 4.28 | 7.05 |  |  |  |  |  |  |  |  |  |  |  |  |
| O=C1c2cc(OCCN3CCCC3)ccc2-c2c(-c3ccc(OCCN4CCCC4)cc3)nc3ccc(F)cc3c21 | 5.15 | 6.11 | 6.24 | 6.23 | 4.92 | 4.3 |  |  |  |  |  |  |  |  |  |  |  |  |
| O=C1c2cc(O)ccc2-c2c(-c3ccc(OCCN4CCCCC4)cc3)nc3ccccc3c21 | 3.1 | 6.4 | 5.4 | 5.06 | 4.3 | 6.55 |  |  |  |  |  |  |  |  |  |  |  |  |
| O=C1c2cc(O)ccc2-c2c(-c3ccc(OCCN4CCCCC4)cc3)nc3ccc(F)cc3c21 | 5.91 | 6.03 | 6.61 | 6 | 4.78 | 5.32 |  |  |  |  |  |  |  |  |  |  |  |  |
| CN(C)CCCOc1ccc(-c2nc3ccc(F)cc3c3c2-c2ccc(O)cc2C3=O)cc1 | 4.75 | 5.62 | 6.72 | 6.35 | 5.92 | 6.13 |  |  |  |  |  |  |  |  |  |  |  |  |
| COc1ccc(-c2nc3ccc(OC)cc3c3c2-c2ccc(OC)cc2C3=O)cc1 | 10.2 | > 10 | 12.5 | > 10 | > 10 | 7.84 | 1 | 1 | 78.2 | 0.9 | 8.4 | 13.2 | 76.9 | 77.9 | 14.3 | 7.8 | 14.7 | 8.6 |
| O=C1c2cc(OCCN3CCCC3)ccc2-c2c(-c3ccc(OCCN4CCCC4)cc3)nc3ccc(OCCN4CCCC4)cc3c21 | 0.71 | 3.44 | 1.73 | 0.67 | 0.62 | 0.37 |  |  |  |  |  |  |  |  |  |  |  |  |
| CN(C)CCCOc1ccc(-c2nc3ccc(F)cc3c3c2-c2ccc(OCCCN(C)C)cc2C3=O)cc1 | 1.86 | 0.59 | 0.67 | 3.67 | 0.61 | 0.72 |  |  |  |  |  |  |  |  |  |  |  |  |
| O=C1c2cc(O)ccc2-c2c(-c3ccc(O)cc3)nc3ccccc3c21 | > 10 | > 10 | > 10 | > 10 | 9.12 | > 10 |  |  |  |  |  |  |  |  |  |  |  |  |
| COc1ccc(-c2nc3ccc(F)cc3c3c2-c2ccc(OC)cc2C3=O)cc1 | > 10 | > 10 | > 10 | > 10 | > 10 | 6.44 |  |  |  |  |  |  |  |  |  |  |  |  |
| CC[C@@]1(O)C(=O)OCc2c1cc1n(c2=O)Cc2cc3c(CN(C)C)c(O)ccc3nc2-1 [TOPOTECAN] | 4.25 | 4.95 | 0.22 | 5.98 | 3.83 | > 10 |  |  |  |  |  |  |  |  |  |  |  |  |
| CN(C)CCCOc1ccc(-c2nc3ccccc3c3c2-c2ccc(OCCCN(C)C)cc2C3=O)cc1 | 3.68 | 5.39 | 3.05 | 3.07 | 4.35 | 5.35 |  |  |  |  |  |  |  |  |  |  |  |  |
| O=C1c2cc(O)ccc2-c2c(-c3ccc(OCCN4CCCC4)cc3)nc3ccc(F)cc3c21 | 6.02 | 5.69 | 6.34 | 6.63 | 6.1 | 5.25 |  |  |  |  |  |  |  |  |  |  |  |  |
| CCc1c2c(nc3ccc(OC(=O)N4CCC(N5CCCCC5)CC4)cc13)-c1cc3c(c(=O)n1C2)COC(=O)[C@]3(O)CC [IRINOTECAN] | 77.5 | > 10 | 4.73 | > 10 | 5.94 | > 10 |  |  |  |  |  |  |  |  |  |  |  |  |
| CN(C)CCCOc1ccc(-c2nc3ccccc3c3c2-c2ccc(O)cc2C3=O)cc1 | 4.61 | 6.82 | 5.34 | 5.87 | 5.59 | 6.39 |  |  |  |  |  |  |  |  |  |  |  |  |
| O=C1c2cc(OCCN3CCCC3)ccc2-c2c(-c3ccc(OCCN4CCCC4)cc3)nc3ccccc3c21 | 5.31 | 6.15 | 3.46 | 3.75 | 4.03 | 6.95 |  |  |  |  |  |  |  |  |  |  |  |  |
| O=C1c2cc(OCCN3CCCCC3)ccc2-c2c(-c3ccc(OCCN4CCCCC4)cc3)nc3ccc(F)cc3c21 | 4.52 | 3 | 0.66 | 6.24 | 2.82 | 0.79 |  |  |  |  |  |  |  |  |  |  |  |  |
